Assay results: ChEMBL document CHEMBL1131506, “Development of a binding model to protein tyrosine kinases for substituted pyrido[2,3-d]pyrimidine inhibitors” (J Med Chem, 1998)

How the values were obtained:
[1] = target: Fibroblast growth factor receptor (Homo sapiens, UniProt P22607+P11362+P22455+P21802); assay: Inhibitory concentration of compound against human fibroblast growth factor receptor; format: protein assay
[2] = target: Platelet-derived growth factor receptor (Mus musculus, UniProt P05622+P26618); assay: Inhibitory concentration of compound against mouse Platelet-derived growth factor receptor
[3] = target: Proto-oncogene tyrosine-protein kinase Src (Gallus gallus, UniProt P00523); assay: Inhibition of chicken c-Src tyrosine kinase
Outline: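 Recombinant avian c-Src expressed in baculovirus-infected insect cells, immunopurified on polystyrene beads carrying a covalently linked Src-specific monoclonal antibody. The enzyme-bead suspension was assayed in vitro with 40 µM ATP, measuring 32P-phosphate transfer into a trichloroacetic acid-precipitable random glutamate/tyrosine (4:1) copolymer. The IC50 was in µM.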

[4] = target: Epidermal growth factor receptor (Homo sapiens, UniProt P00533); assay: Inhibition of human epidermal growth factor receptor
Epidermal growth factor receptor, sequence (P00533 whole entry): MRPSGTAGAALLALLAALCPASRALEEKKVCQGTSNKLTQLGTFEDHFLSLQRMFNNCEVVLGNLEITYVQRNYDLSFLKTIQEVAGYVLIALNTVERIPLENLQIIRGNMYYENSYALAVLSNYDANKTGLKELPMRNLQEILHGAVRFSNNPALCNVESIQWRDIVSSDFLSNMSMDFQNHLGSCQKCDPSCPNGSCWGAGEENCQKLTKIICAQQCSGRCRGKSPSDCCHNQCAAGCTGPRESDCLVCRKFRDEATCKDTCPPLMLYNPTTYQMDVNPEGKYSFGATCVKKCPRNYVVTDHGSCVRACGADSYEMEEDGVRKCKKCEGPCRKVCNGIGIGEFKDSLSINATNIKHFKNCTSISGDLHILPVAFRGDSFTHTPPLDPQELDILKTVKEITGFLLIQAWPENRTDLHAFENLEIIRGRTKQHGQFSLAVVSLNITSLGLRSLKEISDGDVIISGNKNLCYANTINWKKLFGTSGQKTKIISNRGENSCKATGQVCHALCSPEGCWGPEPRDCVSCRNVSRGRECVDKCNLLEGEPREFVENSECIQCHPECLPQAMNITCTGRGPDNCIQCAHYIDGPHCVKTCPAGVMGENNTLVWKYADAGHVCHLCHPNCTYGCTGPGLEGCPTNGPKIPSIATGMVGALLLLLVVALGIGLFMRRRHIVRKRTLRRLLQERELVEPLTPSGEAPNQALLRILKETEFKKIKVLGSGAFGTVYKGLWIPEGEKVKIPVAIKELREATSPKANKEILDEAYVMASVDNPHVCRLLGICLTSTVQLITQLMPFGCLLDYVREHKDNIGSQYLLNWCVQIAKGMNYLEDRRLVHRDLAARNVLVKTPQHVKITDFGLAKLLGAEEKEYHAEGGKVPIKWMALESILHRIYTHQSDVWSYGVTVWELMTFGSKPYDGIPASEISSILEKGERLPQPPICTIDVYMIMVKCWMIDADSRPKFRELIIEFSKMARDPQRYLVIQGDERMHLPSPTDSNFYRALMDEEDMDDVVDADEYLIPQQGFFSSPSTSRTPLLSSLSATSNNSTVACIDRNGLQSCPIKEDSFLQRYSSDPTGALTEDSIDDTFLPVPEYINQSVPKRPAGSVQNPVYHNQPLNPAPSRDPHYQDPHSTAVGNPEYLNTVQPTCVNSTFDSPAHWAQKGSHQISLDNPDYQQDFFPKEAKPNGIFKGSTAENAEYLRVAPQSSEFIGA

| IC50 [1] [µM] | IC50 [2] [µM] | IC50 [3] [µM] | IC50 [4] [µM] | SMILES |
| --- | --- | --- | --- | --- |
| > 16 | > 50 | > 50 | – | CN(C)c1cc(-c2cc3cnc(N)nc3nc2NC(=O)NC(C)(C)C)cc(N(C)C)c1 |
| – | – | 0.03 | 0.98 | CN1CCN(CCCNc2ncc3cc(-c4c(Cl)cccc4Cl)c(NC(=O)NCc4ccccc4)nc3n2)CC1 |
| 0.061 | 0.07 | 0.01 | – | Cn1c(=O)c(-c2c(Cl)cccc2Cl)cc2cnc(Nc3ccc(CC(=O)O)cc3)nc21 |
| – | – | 0.009 | – | CCN(CC)CCOc1cccc(Nc2ncc3cc(-c4c(Cl)cccc4Cl)c(=O)n(C)c3n2)c1 |
| – | – | – | 0.88 | CN1CCN(CCCNc2ncc3cc(-c4c(Cl)cccc4Cl)c(NC(=O)NC4CCCCC4)nc3n2)CC1 |
| > 50 | > 50 | > 10 | > 50 | Cn1c(=O)c(-c2c(Cl)cccc2Cl)cc2cncnc21 |
| – | – | > 50 | – | COc1cc(OC)cc(-c2cc3cnc(N)nc3nc2NC(=O)NC(C)(C)C)c1 |
| – | – | 0.028 | 0.72 | COc1ccc(NC(=O)Nc2nc3nc(NCCCN4CCN(C)CC4)ncc3cc2-c2c(Cl)cccc2Cl)cc1 |
| 1.65 | > 50 | > 50 | – | CCOc1cc(OCC)cc(-c2cc3cnc(N)nc3nc2NC(=O)NC(C)(C)C)c1 |
| > 50 | > 50 | > 50 | > 50 | Cc1ncc2cc(-c3c(Cl)cccc3Cl)c(=O)n(C)c2n1 |
| > 50 | > 50 | > 50 | – | CC(C)(C)NC(=O)Nc1nc2nc(N)ncc2cc1-c1cc(C(F)(F)F)cc(C(F)(F)F)c1 |
| > 50 | > 50 | > 50 | > 50 | CN(C)c1ncc2cc(-c3c(Cl)cccc3Cl)c(=O)n(C)c2n1 |

| SMILES | IC50 [1] [µM] | IC50 [2] [µM] | IC50 [3] [µM] | IC50 [4] [µM] |
| --- | --- | --- | --- | --- |
| CN1CCN(c2ccc(Nc3ncc4cc(-c5c(Cl)cccc5Cl)c(=O)n(C)c4n3)cc2)CC1 | 0.051 | 0.115 | – | – |
| CN1CCN(CCCNc2ncc3cc(-c4c(Cl)cccc4Cl)c(=O)n(C)c3n2)CC1 | 0.348 | 2.7 | 0.237 | – |
| COc1cc(OC)cc(-c2cc3cnc(N)nc3n(C)c2=O)c1 | 0.126 | 43.1 | > 50 | – |
